# Results pooled from the literature.
# Compare with care: the assays were run in different laboratories.
SMILES,method,matrix,time,pH,temperature,notes,solubility
O=C(/C=C/c1ccc(CN(CCO)CCc2c[nH]c3ccccc23)cc1)NO,,simulated gastric fluid,48 h,pH 2,25 °C,acidic,4100 µg/mL
CC(C)CC(=O)N1CCC[C@H](COc2cccc3c2C(N)=NS(=O)(=O)N3)C1,,ethanol,,,,,1230 µM
COc1ccc2cc(-c3nn(C(C)(C)C)c(N)c3C(N)=O)cnc2c1,,PBS,,pH 6.5,25 °C,,> 100 µM
COc1ccc2c(c1)c(CC(=O)O)c(C)n2C(=O)c1ccc(Cl)cc1,,PBS,20 h,pH 7.4,20 °C,,246 µg/mL
CN1CCN(CC2CCN(c3nccc4[nH]c(-c5cccc(OCCN)c5)nc34)CC2)CC1,shake flask,aqueous buffer,,pH 6.5,,,> 200 µM
CCc1nc2nc(C)cc(Nc3cccc(Cl)c3)n2n1,nephelometry,aqueous buffer,,pH 6.5,,,170 to 350 µM
COc1c(Cl)cccc1Nc1nc(NCc2ccccc2)c2ccccc2n1,,aqueous buffer,,pH 5,,,0.5 µg/mL
Cc1ccc(S(=O)(=O)NCc2ccc(C(=O)NCCN(Cc3ccccc3)C(C)C)cc2)cc1,,aqueous buffer,,pH 5,,,0.47 µg/mL
Cc1nccn1CC1CCc2c(c3ccccc3n2C)C1=O (stereo not shown),,PBS,24 h,pH 7.4,25 °C,,93 µM
Brc1ccc2c(c1)nc(N1CCNCC1)n2Cc1ccccc1,shake flask,aqueous buffer,20 h,pH 6.5,25 °C,,105 µM
Cc1cc2c(cc1C)[n+](Cc1ccc3ccccc3n1)cn2Cc1ccc2ccccc2n1.[Cl-],,water,,,,,> 500 µg/mL
Brc1cccc(Nc2nc(NCc3ccccc3)c3ccccc3n2)c1,,aqueous buffer,,pH 6.2,,,0.01 µg/mL
CC(C)C[C@H](NC(=O)[C@H](CCc1ccccc1)NC(=O)CN1CCOCC1)C(=O)N[C@@H](Cc1ccccc1)C(=O)N[C@@H](CC(C)C)C(=O)[C@@]1(C)CO1,,PBS,24 h,pH 7.4,,,1.12 µg/mL
Cl.Clc1ccc2c(nc(N3CCNCC3)n2Cc2ccccc2)c1-c1ccccc1,shake flask,aqueous buffer,20 h,pH 6.5,25 °C,,195 µM
O=C(Nc1c2c(cc3c1CCC3)CCC2)NS(=O)(=O)/C=C/c1nccs1,,water,24 h,,37 °C,,11.2 µg/mL
CC[C@H](C)[C@H](NC(=O)[C@H](Cc1ccccc1)NC(=O)[C@H](Cc1ccc(O)cc1)NC(=O)[C@@H]1CCCN1C(=O)[C@@H](N)Cc1ccc(O)cc1)C(=O)N1CCC[C@H]1C(=O)N[C@H](CCCCN)C(=O)NCC(=O)N[C@H](CCCCN)C(=O)NCC(=O)N[C@@H](CCC(=O)O)C(=O)N[C@H](C(=O)N[C@@H](CC(N)=O)C(=O)N[C@@H](CC(C)C)[C@@H](O)CC(=O)N[C@H](C(=O)N[C@@H](C)C(=O)N[C@@H](CCC(=O)O)C(=O)N1CCC[C@@H]1C(=O)N[C@@H](CCCCNC(=O)CCC(=O)O[C@H]1CC[C@@]2(C)C(=CC[C@H]3[C@@H]4CC[C@H]([C@H](C)CCCC(C)C)[C@@]4(C)CC[C@@H]32)C1)C(N)=O)C(C)C)C(C)C,,aqueous buffer,,pH 6.5,,,> 718 µg/mL
Cc1c(F)cccc1NC(=O)Nc1ccc(Cl)c(S(=O)(=O)[C@H]2CCCNC2)c1O,,aqueous buffer,4 h,pH 5,,,6 µg/mL
COc1cccc2c(NCc3ccccc3)nc(-n3c(=O)oc4ccccc43)nc12,,aqueous buffer,,pH 5,,,0.02 µg/mL
O=C(Nc1cc(F)ccc1C(=O)O)c1ccc(-c2ccccc2)cc1,shake flask,aqueous buffer,24 h,pH 6.5,25 °C,,5 µM
CCOc1ccc2cc(-c3nn(C4CCCCC4)c(N)c3C(N)=O)ccc2n1,,PBS,,pH 6.5,25 °C,,88.9 µM
COc1cc2ncnc3c2cc1OCCOCCOc1cc(F)c(Cl)cc1N3,HPLC,aqueous buffer,24 h,,,,0.131 to 0.174 µg/mL
COc1cccc(OC)c1-c1nc(C(=O)N[C@@H](CC(C)C)C(=O)O)cn1-c1cccc2ccccc12,,aqueous buffer,,pH 6.2,,,> 145 µg/mL
CSc1nc2nc(C)cc(Nc3ccc(S(F)(F)(F)(F)F)cc3)n2n1,nephelometry,aqueous buffer,,pH 6.5,,,7.8 to 15 µM
COc1cccc2c(NCc3ccccc3)nc(NCc3ccccc3)nc12,,aqueous buffer,,pH 6.2,,,1 µg/mL
CCOc1ccc2cc(-c3nn(C4CCCCC4)c(N)c3C(N)=O)cnc2c1,,PBS,,pH 6.5,25 °C,,34.3 µM
CCCCCCCCCCCCN1CCCC1=O,,PBS,48 h,pH 7.4,25 °C,,21 µM
CC(=O)N[C@@H](CC(N)=O)C(=O)N[C@@H](CC(N)=O)C(=O)N[C@@H](CC(C)C)C(=O)N[C@H]1CSSC[C@@H](C(=O)N[C@H](C(N)=O)[C@@H](C)O)NC(=O)[C@H](CCCNC(=N)N)NC(=O)[C@H](Cc2c[nH]cn2)NC(=O)[C@H](C)NC(=O)CNC(=O)[C@H](Cc2c[nH]c3ccccc23)NC(=O)[C@H](CC(=O)O)NC(=O)[C@H](CCC(N)=O)NC(=O)[C@H](Cc2c[nH]c3ccccc23)NC(=O)[C@H](C(C)C)NC1=O,,PBS,,pH 7.4,,,3920 µg/mL
CCOC(=O)C1=C(C)NC(C)=C(C(=O)OC)C1c1cccc([N+](=O)[O-])c1 (stereo not shown),,FaSSIF,24 h,pH 7.4,37 °C,,8 µg/mL
CN1CCN(CC2CCN(c3nccc4[nH]c(-c5cccc(OC(F)(F)F)c5)nc34)CC2)CC1,shake flask,aqueous buffer,,pH 6.5,,,> 200 µM
CCC(=O)O[C@]1(C(=O)SCF)[C@H](C)C[C@H]2[C@@H]3C[C@H](F)C4=CC(=O)C=C[C@]4(C)[C@@]3(F)[C@@H](O)C[C@@]21C,,FaSSIF,,,,,3.12 µM
COCc1nc2nc(C)cc(Nc3ccc(S(F)(F)(F)(F)F)cc3)n2n1,nephelometry,aqueous buffer,,pH 6.5,,,63 to 130 µM
NC(=O)c1ccc(N(Cc2ccc(C3CCCCC3)cn2)C(=O)[C@H]2CCN2S(=O)(=O)c2c(F)c(F)c(F)c(F)c2F)cc1O,,simulated intestinal fluid,,,,,117 µg/mL
CCC(C)n1ncn(-c2ccc(N3CCN(c4ccc(OCC5COC(Cn6cncn6)(c6ccc(Cl)cc6Cl)O5)cc4)CC3)cc2)c1=O (stereo not shown),,aqueous buffer,,pH 6,,,2.5 µg/mL
CCOc1ccc2cc(-c3nn(CC(C)(C)CO)c(N)c3C(N)=O)ccc2n1,,PBS,,pH 6.5,25 °C,,> 100 µM
COc1cc(NC(=O)c2ccc(C3=CCN(C(=N)N)CC3)c(F)c2)ccc1C1=CCN(C(=N)N)CC1,shake flask,aqueous buffer,,pH 7.4,,,1210 µg/mL
O=C(c1ccccn1)N(Cc1cccs1)C1(C(=O)NC2CCCCC2)CCCCC1,,aqueous buffer,,pH 7.4,,,6.5 µg/mL
CCCCOC(=O)c1ccc(O)cc1,,PBS,,pH 7.4,,,310 µg/mL
CN1CCN(CC2CCN(c3nccc4[nH]c(-c5cc(F)cc(F)c5)nc34)CC2)CC1,shake flask,aqueous buffer,,pH 6.5,,,> 200 µM
c1ccc(CNc2nc(N3CCNc4ccccc43)nc3ccccc23)cc1,,aqueous buffer,,pH 6.2,,,18 µg/mL
CN1CCN(C2CCN(c3nccc4[nH]c(-c5cc(F)cc(F)c5)nc34)CC2)CC1,shake flask,aqueous buffer,,pH 6.5,,,> 200 µM
CCOc1ccc2cc(-c3nn(CC(C)(C)CO)c(N)c3C(N)=O)cnc2c1,,PBS,,pH 6.5,25 °C,,> 100 µM
Cc1ccc(F)cc1Nc1nc(NCc2ccccc2)c2ccccc2n1,,aqueous buffer,,pH 5,,,5.6 µg/mL
CCOc1nc2nc(C)cc(Nc3ccc(C(F)(F)F)cc3)n2n1,nephelometry,aqueous buffer,,pH 6.5,,,19 to 37 µM
Cc1cccc(C(=O)Nc2cccc(NC(=O)c3ccccc3)c2)c1,,aqueous buffer,,,,,< 0.03 µM
COc1cc(OC)cc(N(CCNC(C)C)c2ccc3ncc(-c4cnn(C)c4)nc3c2)c1,,aqueous buffer,,pH 6.79,,,6820 µg/mL
CC(C)c1cccc2c(-c3ccccc3)cc(-c3ccc(-c4ccc(C(=O)O)cc4)[nH]3)nc12,,PBS,,pH 7.4,,,71.6 µM
O=C(Nc1ccc(S(=O)(=O)N2CCC(Cl)CC2)cc1)c1ccc([N+](=O)[O-])o1,,aqueous buffer,,pH 7.4,,,9.7 µM
COc1cccc(OC)c1-c1nc(C(=O)N[C@@H](CC(C)C)C(=O)O)cn1-c1ccnc2cc(Cl)ccc12,,aqueous buffer,,pH 5,,,> 52 µg/mL
C[C@]12CCCN1CC1=NNC(=O)c3cc(F)cc4[nH]c2c1c34,,ethanol,,,,,49000 µg/mL
Cl.NC1CCN(c2nc3cc(Cl)ccc3n2Cc2ccccc2)CC1,shake flask,aqueous buffer,20 h,pH 6.5,25 °C,,> 150 µM
CCCOC(=O)c1ccc(N)cc1,,PBS,,pH 7.4,,,749 µg/mL
Cc1cc(F)cc(Nc2nc(NCc3ccccc3)c3ccccc3n2)c1,,aqueous buffer,,pH 7.4,,,< 0.01 µg/mL
CN(C)C1CN(Cc2ccc(NC(=O)c3ccc(OCCCl)c([N+](=O)[O-])c3)cc2C(F)(F)F)C1,HPLC,water,1 h,,,,< 5 µg/mL
Cl.Clc1ccc2c(nc(N3CCNCC3)n2Cc2ccccc2)c1Cl,shake flask,aqueous buffer,20 h,pH 6.5,25 °C,,70 µM
COc1ccc(Nc2nc(NCc3ccccc3)c3ccccc3n2)cc1F,,aqueous buffer,,pH 6.2,,,0.03 µg/mL
